In ChEMBL document CHEMBL1153554, “Mechanisms by which the G333D mutation in human immunodeficiency virus type 1 Reverse transcriptase facilitates dual resistance to zidovudine and lamivudine” (Antimicrob Agents Chemother, 2008):
pKd: −log10 of the molar value.

Experiments:
[1] = target: Human immunodeficiency virus type 1 reverse transcriptase (Human immunodeficiency virus 1) (UniProt Q72547); assay: Ratio of Kpol to Kd for wild type HIV1 LAI reverse transcriptase
In short: (§1)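 Pre-steady-state rapid quench: 400 nM active-site RT and 40 nM ³²P-P20/T57 DNA T/P were preincubated in 50 mM Tris-HCl pH 7.5, 50 mM KCl, then mixed with nucleotide in the same buffer containing 20 mM MgCl₂. Quenched with 0.3 M EDTA from 10 ms to 30 min, run on urea-PAGE. kobs came from single-exponential fits; kpol and Kd came from a hyperbolic fit versus nucleotide concentration.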

[2] = system: Human immunodeficiency virus type 1 reverse transcriptase (Human immunodeficiency virus 1), Q72547 [M184V]; assay: Ratio of Kpol to Kd for HIV1 LAI reverse transcriptase M184V mutant; in short: as §1
[3] = system: Human immunodeficiency virus type 1 reverse transcriptase (Human immunodeficiency virus 1), Q72547 [M41L,L210W,T215Y]; assay: Ratio of Kpol to Kd for HIV1 LAI reverse transcriptase M41L/L210W/T215Y mutant; in short: as §1
[4] = system: Human immunodeficiency virus type 1 reverse transcriptase (Human immunodeficiency virus 1), Q72547 [M41L,L210W,T215Y,M184V]; assay: Ratio of Kpol to Kd for HIV1 LAI reverse transcriptase M41L/L210W/T215Y/M184V mutant; in short: as §1
[5] = system: Human immunodeficiency virus 1; assay: Ratio of Kpol to Kd for HIV1 LAI reverse transcriptase M41L/L210W/T215Y/M184V/G333D mutant; in short: as §1
[6] = system: Human immunodeficiency virus type 1 reverse transcriptase (Human immunodeficiency virus 1), Q72547 [M41L,L210W,T215Y]; assay: Binding affinity to HIV1 LAI reverse transcriptase M41L/L210W/T215Y mutant relative to wild type
[7] = system: Human immunodeficiency virus type 1 reverse transcriptase (Human immunodeficiency virus 1), Q72547 [M41L,L210W,T215Y,M184V]; assay: Binding affinity to HIV1 LAI reverse transcriptase M41L/L210W/T215Y/M184V mutant relative to wild type
[8] = system: Human immunodeficiency virus 1; assay: Binding affinity to HIV1 LAI reverse transcriptase M41L/L210W/T215Y/M184V/G333D mutant relative to wild type
[9] = target: Human immunodeficiency virus type 1 reverse transcriptase (Human immunodeficiency virus 1, UniProt Q72547); assay: Binding affinity to wild type HIV1 LAI reverse transcriptase
In short: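 Bacterially expressed, purified RT, corrected for active-site concentration, preincubated at 400 nM with 40 nM 5′-³²P-labelled 20-nt DNA primer annealed to a 57-nt DNA template in 50 mM Tris-HCl pH 7.5, 50 mM KCl. It was then rapid-quench mixed 1:1 with nucleotide in the same buffer plus 20 mM MgCl₂. EDTA quench at 10 ms–30 min; urea-PAGE. k_obs fitted single-exponential; K_d from hyperbolic k_obs-versus-concentration fit.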

[10] = target: Human immunodeficiency virus type 1 reverse transcriptase (Human immunodeficiency virus 1, UniProt Q72547, M184V); assay: Binding affinity to HIV1 LAI reverse transcriptase M184V mutant
[11] = target: Human immunodeficiency virus type 1 reverse transcriptase (Human immunodeficiency virus 1, UniProt Q72547, L210W/M41L/T215Y); assay: Binding affinity to HIV1 LAI reverse transcriptase M41L/L210W/T215Y mutant
[12] = target: Human immunodeficiency virus type 1 reverse transcriptase (Human immunodeficiency virus 1, UniProt Q72547, L210W/M184V/M41L/T215Y); assay: Binding affinity to HIV1 LAI reverse transcriptase M41L/L210W/T215Y/M184V mutant
[13] = Binding affinity to HIV1 LAI reverse transcriptase M41L/L210W/T215Y/M184V/G333D mutant; parameters: species or system Human immunodeficiency virus 1
[14] = system: Human immunodeficiency virus type 1 reverse transcriptase (Human immunodeficiency virus 1), Q72547 [M184V]; assay: Resistance (selectivity ratio) of HIV1 LAI reverse transcriptase M184V mutant relative to wild type

Row | SMILES | Ratio [1] | Ratio [2] | Ratio [3] | Ratio [4] | Ratio [5] | fold change (FC) [6] | fold change (FC) [7] | fold change (FC) [8] | pKd [9] | pKd [10] | pKd [11] | pKd [12] | pKd [13] | fold resistance [14]
1 | Nc1ccn([C@@H]2CS[C@H](COP(=O)(O)OP(=O)(O)OP(=O)(O)O)O2)c(=O)n1 [LAMIVUDINE TRIPHOSPHATE] | 0.06 | 0.00061 | 0.04 | 0.0004 | 0.00028 | 1.5 | 61.8 | 116 | 6.43 | 5.09 | 6.37 | 5.01 | 4.75 | 48.8
2 | Cc1cn([C@H]2C[C@H](N=[N+]=[N-])[C@@H](COP(=O)(O)OP(=O)(O)OP(=O)(O)O)O2)c(=O)[nH]c1=O [ZIDOVUDINE TRIPHOSPHATE] | 4.41 | 2.41 | 4.26 | 1.3 | 1.1 | 1.14 | 1.76 | 1.81 |  |  |  |  | 5.42 | 1.13
3 | Cc1cn([C@H]2C[C@H](N=[N+]=[N-])[C@@H](CO[P@](=O)(O)O[P@](=O)(O)OP(=O)(O)O)O2)c(=O)[nH]c1=O [ZIDOVUDINE TRIPHOSPHATE] |  |  |  |  |  |  |  |  | 5.70 | 5.54 | 5.94 | 5.46 |  | 
